Measured values collected from several papers.
Protocols differ between the studies behind these lines.
CDK2 with cyclin A2: Cyclin-dependent kinase 2, with cyclin A2 (CDK2, Homo sapiens, UniProt P24941)
ST14: Suppressor of tumorigenicity 14 protein (ST14, Homo sapiens, UniProt Q9Y5Y6)

SMILES | target | test | conditions | measurement | value
Cc1cc([C@@H](C)Nc2ccccc2C(=O)O)c2nc(N3CCC(F)(F)CC3)c(C#N)c(=O)n2c1 | Angiopoietin-1 receptor (TEK, Homo sapiens, UniProt Q02763) | binding, competition with immobilised ligand | 1 µM | remaining binding | 60%
COc1cc(-c2cncc3c2CN(C)Cc2cc(N4CCNCC4)ccc2-3)cc(OC)c1OC | Vascular endothelial growth factor receptor 3 (FLT4, Homo sapiens, UniProt P35916) | enzyme activity, inhibitor | 1 µM | remaining activity | 86%
CC(=O)Nc1c(N)nc(SCC(=O)NN)[nH]c1=O | CDK2 with cyclin A2 | enzyme activity, inhibitor | 10 nM | inhibition | 22.9%
C=CC(=O)N1CCC(COCC(=O)N2CCN(c3nc(-c4cnc(N)nc4C(F)F)nc(N4CCOC[C@@H]4C)n3)CC2)CC1 | ALK tyrosine kinase receptor (ALK, Homo sapiens, UniProt Q9UM73, C1156Y) | binding, competition with immobilised ligand | 1 µM | remaining binding | 79%
CC(C)(C)[C@H](NC(=O)[C@H](Cc1cscn1)NC(=O)CCc1ccccc1)C(=O)N[C@@H](CCCNC(=N)N)C(=O)c1nc2ccccc2s1 | ST14 | enzyme activity, inhibitor | 0.1 µM | remaining activity | 89%
CNC(=O)c1cc(Oc2ccc(NC(=O)Nc3ccc(Cl)c(C(F)(F)F)c3)cc2)ccn1 | CDK2 with cyclin A2 | enzyme activity, inhibitor | 0.1 µM | inhibition | 58.2%
N=C(N)NCCC[C@H](NC(=O)[C@H](Cc1ccccc1I)NC(=O)[C@H](Cc1cscn1)NC(=O)CCc1ccccc1)C(=O)c1nc2ccccc2s1 | ST14 | enzyme activity, inhibitor | 0.1 µM | remaining activity | 90%
CNc1ncc2c(/C=C/C(=O)N3CCC(OC)CC3)nn(Cc3cccc(C(F)(F)F)c3)c2n1 | ALK tyrosine kinase receptor (ALK, Homo sapiens, UniProt Q9UM73) | enzyme activity, inhibitor, radiometric | 1 µM | remaining activity | 83%
CC(=O)Nc1c(N)nc(SCC(=O)N/N=C/c2ccc([N+](=O)[O-])cc2)[nH]c1=O | CDK2 with cyclin A2 | enzyme activity, inhibitor | 0.1 µM | inhibition | 37.6%
N=C(N)NCCC[C@H](NC(=O)[C@H](Cc1cccc2ccccc12)NC(=O)[C@H](Cc1cscn1)NC(=O)CCc1ccccc1)C(=O)c1nc2ccccc2s1 | ST14 | enzyme activity, inhibitor | 0.1 µM | remaining activity | 6%
